The source made the active and inactive calls. The rule behind the calls is not given here.
Key:
[1] = system: HeLa; assay: Antiproliferative activity against human HeLa cells after 48 hrs by sulforhodamine B assay; format: functional
Method in brief: (§1)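 Exponentially growing cells trypsinized into penicillin/streptomycin medium, >97% viable by trypan blue. Seeded per well: 10,000 (A549, HBL-100, HeLa, SW1573), 15,000 (T-47D), 20,000 (WiDr). Treatment began day 1, DMSO stocks 40 mM, 0.25% DMSO as control, triplicate, 48 h. Cells fixed with cold TCA 60 min at 4 °C, SRB stained, OD492 read, medium background subtracted.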

[2] = system: Saccharomyces bayanus; assay: Un-competitive inhibition of baker's yeast alpha-glucosidase using p-nitrophenyl-alpha-D-glucopyranoside substrate assessed as reduction in p-nitrophenolate formation by Lineweaver-Burk plot
Method in brief: (§2)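 Same α-glucosidase conditions: pH 6.8 phosphate buffer, 25 °C, A400 for p-nitrophenolate, 5% DMSO. Done for inhibitors exceeding 50% inhibition at 500 µM. Rates measured at 5 substrate concentrations from 0.25 to 4.0 K_m, each at a fixed inhibitor concentration, using 2–3 inhibitor concentrations. Lineweaver–Burk double reciprocal plots gave the inhibition mode and constants K_ia (E) and K_ib (ES).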

[3] = system: T47D; assay: Antiproliferative activity against human T47D cells after 48 hrs by sulforhodamine B assay; format: functional; method in brief: as §1
[4] = system: T47D; assay: Potency index, ratio of GI50 for cisplatin to GI50 for compound against human T47D cells after 48 hrs by sulforhodamine B assay; format: functional
[5] = system: HeLa; assay: Potency index, ratio of GI50 for 5-fluorouracil to GI50 for compound against human HeLa cells after 48 hrs by sulforhodamine B assay; format: functional
[6] = Inhibition of baker's yeast alpha-glucosidase using p-nitrophenyl-alpha-D-glucopyranoside substrate assessed as reduction in p-nitrophenolate formation at 500 uM; conditions: Saccharomyces bayanus
Method in brief: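 α-Glucosidase in 0.1 M phosphate buffer pH 6.8 with p-nitrophenyl-α-D-glucopyranoside at K_M (250 µM; K_M 0.25 mM). Inhibitor at 500 µM final or DMSO, DMSO 5% v/v.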

[7] = Antiproliferative activity against human HBL100 cells after 48 hrs by sulforhodamine B assay; format: functional; conditions: HBL-100, 48 h; method in brief: as §1
[8] = Inhibition of baker's yeast alpha-glucosidase using p-nitrophenyl-alpha-D-glucopyranoside substrate assessed as inhibition constant for enzyme-substrate-compound binding by measuring reduction in p-nitrophenolate formation; method in brief: as §2
[9] = Antioxidant activity assessed as DPPH free radical scavenging activity incubated for 30 mins; format: physicochemical
Method in brief: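 DPPH in HPLC-grade solvent mixed with compound in DMSO at 7 concentrations, or with DMSO alone as control. Kept in the dark at rt for 30 min, then A515 read against a blank. % DPPH remaining = A_sample/A_control × 100, plotted against concentration; EC50 taken from the straight line. Triplicate.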

[10] = Antioxidant activity assessed as H2O2 scavenging activity at 100 uM incubated for 20 mins by phenol red based assay; format: physicochemical
Method in brief: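 Compound at 100 µM final, or DMSO control, in 0.1 M phosphate buffer pH 7.4 with H2O2 and 0.1 M NaCl, incubated in the dark at 37 °C for 20 min. Phenol red (0.2 mg/mL) and horseradish peroxidase (0.1 mg/mL) added, 15 min at 37 °C. NaOH added, 10 min at rt, A610 read. % reduction = (A_control − A_sample)/A_control × 100.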

[11] = system: WiDr; assay: Potency index, ratio of GI50 for cisplatin to GI50 for compound against human WiDr cells after 48 hrs by sulforhodamine B assay; format: functional
[12] = system: SW1573; assay: Antiproliferative activity against human SW1573 cells after 48 hrs by sulforhodamine B assay; format: functional; conditions: SW1573, 48 h; method in brief: as §1
[13] = system: WiDr; assay: Antiproliferative activity against human WiDr cells after 48 hrs by sulforhodamine B assay; format: functional; method in brief: as §1
[14] = system: WiDr; assay: Potency index, ratio of GI50 for 5-fluorouracil to GI50 for compound against human WiDr cells after 48 hrs by sulforhodamine B assay; format: functional
[15] = system: T47D; assay: Potency index, ratio of GI50 for 5-fluorouracil to GI50 for compound against human T47D cells after 48 hrs by sulforhodamine B assay; format: functional
[16] = system: A549; assay: Antiproliferative activity against human A549 cells after 48 hrs by sulforhodamine B assay; format: functional; conditions: A549, 48 h; method in brief: as §1
[17] = Antioxidant activity assessed as inhibition of the lipid peroxidation at 0.74 mM incubated for 24 hrs by ferric thiocyanate method; format: physicochemical; conditions: 740 µM
Method in brief: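 Ferric thiocyanate method at 0.74 mM. 10.0 mM DMSO stock combined with methanolic linoleic acid in 0.2 M phosphate buffer pH 7.0. AAPH added, then 24 h at 50 °C in the dark; DMSO served as control. An aliquot was diluted in H2O–DMSO with NH4SCN and FeCl2 in HCl. After 3 min at rt, A546 read. % inhibition relative to control.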

Oc1ccc(/C=N/NC(=[Se])Nc2cccc3ccccc23)cc1
GI50 [1]: 2200 nM
inhibition [2]: Active
GI50 [3]: 2500 nM
RatioGI50 [4]: 6
RatioGI50 [5]: 6.5
inhibition [6]: 100%
GI50 [7]: 2100 nM
Ki [8]: 59000 nM
EC50 [9]: 21700 nM
inhibition (INH) [10]: 53.1%
RatioGI50 [11]: 11
GI50 [12]: 2300 nM
GI50 [13]: 2300 nM
RatioGI50 [14]: 21
RatioGI50 [15]: 19
GI50 [16]: 1300 nM
inhibition (INH) [17]: 23.3%
